Reference: ChEMBL document CHEMBL4190247, “Monastrol, a 3,4-dihydropyrimidin-2(1H)-thione, as structural scaffold for the development of modulators for GHB high-affinity binding sites and α1β2δ GABAA receptors” (Eur J Med Chem, 2017)
The source made the active and inactive calls. The calls are words filed in the database; no cut-off is given here.

Columns and labels:
Rattus norvegicus [1] = species: Rattus norvegicus; test: Modulation of [3H]NCS-382 binding to alpha4betadelta GABAA receptor in rat cortical membranes after 1 hr by TopCount scintillation counting method; assay type: cell membranes
Outline: (§1)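 Rat cortical membrane homogenate (50-70 µg protein per well) incubated with 16 nM [³H]NCS-382 and increasing analogue concentrations, 1 hr at 0-4 °C. Bound ligand collected by rapid filtration on GF/C filters and counted by scintillation. Single-point screen at 100 µM; cooperativity factor (α) and modulator Kb obtained by curve fitting. Triplicates, at least three independent experiments.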

Rattus norvegicus [2] = species: Rattus norvegicus; test: Modulation of [3H]NCS-382 binding to alpha4betadelta GABAA receptor in rat cortical membranes assessed as [3H]NCS-382 binding at 100 uM after 1 hr by TopCount scintillation counting method relative to control; assay type: cell membranes; outline: as §1
[3] = biological target: T1, Gamma-aminobutyric acid receptor subunit alpha-1/beta-2/delta (Homo sapiens) (UniProt P14867+P47870+O14764); test: (§2) Modulation of human alpha1beta2delta GABAA receptor expressed in Xenopus laevis oocytes assessed as increase in GABA-induced current at 1 mM at -60 mV holding potential by two-electrode voltage clamp electrophysiology method relative to control; assay type: cell-based
Outline: (§3)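 X. laevis oocytes injected with 0.9–1.8 ng cRNA for human α1, β2 and δ subunits (5:1:5) and stored at 18 °C in Barth's solution, pH 7.5. Two-electrode voltage clamp with 3 M KCl electrodes (~2–4 MΩ), perfused with recording solution at pH 7.4. Compound co-applied with 1 mM GABA. Initial and rebound currents expressed as fold increase over the 1 mM GABA response, mean ± S.E.M.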

[4] = biological target: T1, Gamma-aminobutyric acid receptor subunit alpha-1/beta-2/delta (Homo sapiens); test: Agonist activity at human alpha1beta2delta GABAA receptor expressed in Xenopus laevis oocytes assessed as increase in current amplitude at 1 mM at -60 mV holding potential by two-electrode voltage clamp electrophysiology method; assay type: cell-based; outline: as §3
[5] = biological target: T1, Gamma-aminobutyric acid receptor subunit alpha-1/beta-2/delta (Homo sapiens); test: as §2, with “current by measuring rebound current” for “current”, “potential measured after termination of compound application” for “potential”; assay type: cell-based; outline: as §3
[6] = biological target: GABA-A receptor; GABA-A site (alpha1/beta2 interface) (Homo sapiens) (UniProt P14867+P47870); test: Modulation of human alpha1beta2 GABAA receptor expressed in Xenopus laevis oocytes assessed as increase in GABA-induced current at 1 mM at -60 mV holding potential by two-electrode voltage clamp electrophysiology method; assay type: cell-based
Outline: (§4)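 cRNA for human α1β2 (1:1) or α1β2γ2S (5:1:5) subunits injected into X. laevis oocytes (0.9–1.8 ng) and stored at 18 °C in Barth's solution, pH 7.5. Two-electrode voltage clamp in perfused recording solution at pH 7.4. Test compound at 1 mM applied with 1 mM GABA. Currents normalized and given as fold potentiation.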

[7] = biological target: GABA-A receptor; alpha-1/beta-2/gamma-2 (Homo sapiens) (UniProt P14867+P47870+P18507); test: Modulation of human alpha1beta2gamma2S GABAA receptor expressed in Xenopus laevis oocytes assessed as increase in GABA-induced current at 1 mM at -60 mV holding potential by two-electrode voltage clamp electrophysiology method; assay type: cell-based; outline: as §4
[8] = biological target: T1, Gamma-aminobutyric acid receptor subunit alpha-1/beta-2/delta (Homo sapiens); test: as §2, with “by measuring rebound current” for “at 1 mM”, “potential measured after termination of compound application” for “potential”; assay type: cell-based; outline: as §3

Row | SMILES | Kb (Rattus norvegicus [1]) | %max (Rattus norvegicus [2]) | further results
1 | CCOC(=O)C1=C(C)N(C)C(=S)NC1c1cccc(O)c1 (stereo not given) | 87 µM | 177% | pKb (Rattus norvegicus [1]): 4.06; fold change (FC) [3]: 3.1; Activity [4]: inactive; Activity [5]: Active; Activity [6]: inactive; Activity [7]: inactive
2 | CCOC(=O)C1=C(C)N(Cc2ccccc2)C(=S)NC1c1cccc(O)c1 (stereo not given) | inactive | inactive | –
3 | CCOC(=O)C1=C(C)N(CC)C(=S)NC1c1cccc(O)c1 (stereo not given) | – | 130% | –
4 | CC1=C(C(=O)OCc2ccccc2)C(c2cccc(O)c2)NC(=S)N1 (stereo not given) | inactive | inactive | –
5 | CCOC(=O)C1=C(C)N(c2ccccc2)C(=S)NC1c1cccc(O)c1 (stereo not given) | inactive | inactive | –
6 | CCOC(=O)C1=C(C)N(C)C(=S)N(C)C1c1cccc(O)c1 (stereo not given) | inactive | inactive | –
7 | CCOC(=O)C1=C(c2ccccc2)NC(=S)NC1c1cccc(O)c1 (stereo not given) | inactive | inactive | –
8 | CCCCN1C(=S)NC(c2cccc(O)c2)C(C(=O)OCC)=C1C (stereo not given) | inactive | inactive | –
9 | CCOC(=O)C1=C(C)N=C(S)NC1C (stereo not given) | inactive | inactive | –
10 | CCOC(=O)C1=C(C)NC(=S)NC1c1cccc(Cl)c1 (stereo not given) | inactive | inactive | –
11 | CCOC(=O)C1=C(C)NC(=S)NC1c1ccccc1 (stereo not given) | inactive | inactive | –
12 | CCOC(=O)C1=C(C)NC(=S)NC1c1cccc(O)c1 (stereo not given) | – | 185% | pKb (Rattus norvegicus [1]): 3.96; fold change (FC) [3]: 2.9; Activity [4]: inactive; Activity [6]: inactive; Activity [7]: inactive; Activity [8]: Dose-dependent effect
13 | CCOC(=O)C1=C(C)NC(=S)NC1c1cccnc1 (stereo not given) | inactive | inactive | –
14 | CCOC(=O)C1=C(C)NC(=S)NC1c1cc(O)cc(O)c1 (stereo not given) | – | 247% | pKb (Rattus norvegicus [1]): 3.83
15 | CCOC(=O)C1=C(C)NC(=S)NC1c1cccc(OC)c1 (stereo not given) | inactive | inactive | –
16 | CCC(=O)C1=C(CC)NC(=S)NC1c1cccc(O)c1 (stereo not given) | – | 130% | –
17 | COC(=O)C1=C(C)NC(=O)NC1c1ccccc1 (stereo not given) | inactive | – | fold change (FC) [3]: 5.9; Activity [4]: inactive; Activity [6]: inactive; Activity [7]: inactive
18 | CCOC(=O)C1=C(C)N=C(S)NC1c1cccc([N+](=O)[O-])c1 (stereo not given) | inactive | inactive | –
19 | CCOC(=O)C1=C(C(C)C)NC(=S)NC1c1cccc(O)c1 (stereo not given) | – | 130% | –
20 | CCOC(=O)C1=C(CC)NC(=S)NC1c1cccc(O)c1 (stereo not given) | – | 245% | pKb (Rattus norvegicus [1]): 3.98; fold change (FC) [3]: 1.4; Activity [4]: inactive; Activity [5]: Active; Activity [6]: inactive; Activity [7]: inactive

Row | SMILES | Kb (Rattus norvegicus [1]) | %max (Rattus norvegicus [2]) | further results
21 | CCCC1=C(C(=O)OCC)C(c2cccc(O)c2)NC(=S)N1 (stereo not given) | – | 198% | –
22 | CCN(CC)C(=O)C1=C(C)NC(=S)NC1c1cccc(O)c1 (stereo not given) | inactive | inactive | –
23 | COC(=O)C1=C(C)N(C)C(=S)NC1c1cccc(O)c1 (stereo not given) | inactive | inactive | –
24 | CCOC(=O)C1=C(C)NC(=S)NC1c1ccc(O)cc1 (stereo not given) | inactive | inactive | –
25 | CCOC(=O)C1=C(C)NC(=S)N[C@@H]1c1cccc(O)c1 | – | 171% | pKb (Rattus norvegicus [1]): 3.48
26 | CCOC(=O)C1=C(C)NC(=S)NC1c1ccc(C)cc1 (stereo not given) | inactive | inactive | –
27 | CCOC(=O)C1=C(C)NC(=O)NC1c1ccccc1 (stereo not given) | inactive | inactive | –
28 | CCOC(=O)C1=C(C)NC(=S)NC1c1ccnn1C (stereo not given) | inactive | inactive | –
29 | CCOC(=O)C1=C(C)NC(=O)NC1c1cccc(O)c1 (stereo not given) | inactive | inactive | fold change (FC) [3]: 6.2; Activity [4]: inactive; Activity [6]: inactive; Activity [7]: inactive
30 | CC(=O)C1=C(C)NC(=S)NC1c1cccc(O)c1 (stereo not given) | – | 130% | –
31 | CCOC(=O)C1=C(C)NC(=S)NC1c1cccc(F)c1 (stereo not given) | inactive | inactive | –
32 | CCOC(=O)C1=C(C)NC(=S)NC1c1cn(-c2ccccc2)nn1 (stereo not given) | inactive | inactive | –
33 | CCOC(=O)C1=C2CCCN2C(=S)NC1c1cccc(O)c1 (stereo not given) | inactive | inactive | –
34 | CC1=C(C(=O)O)C(c2cccc(O)c2)NC(=S)N1 (stereo not given) | inactive | inactive | –
35 | CCOC(=O)C1=C(C)NC(=S)NC1c1ccc(O)c(O)c1 (stereo not given) | – | 246% | pKb (Rattus norvegicus [1]): 3.68; fold change (FC) [3]: 2.7; Activity [4]: inactive; Activity [5]: Active; Activity [6]: inactive; Activity [7]: inactive
36 | CCOC(=O)C1=C(C(C)(C)C)NC(=S)NC1c1cccc(O)c1 (stereo not given) | – | 130% | –
37 | CCOC(=O)C1=C(C)NC(=S)N[C@H]1c1cccc(O)c1 | – | 208% | pKb (Rattus norvegicus [1]): 3.95
38 | COC(=O)C1=C(C)NC(=S)NC1c1cccc(O)c1 (stereo not given) | – | 194% | pKb (Rattus norvegicus [1]): 3.46; fold change (FC) [3]: 1.3; Activity [4]: inactive; Activity [5]: Active; Activity [6]: inactive; Activity [7]: inactive
39 | CCOC(=O)C1=C(C)NC(=S)NC1c1cccc(C)c1 (stereo not given) | inactive | inactive | –
